Results taken from ChEMBL document CHEMBL1649352, “Catechin derivatives from Parapiptadenia rigida with in vitro wound-healing properties” (J Nat Prod, 2010).
Calls of active or inactive are those of the source. The calls are words filed in the database; no cut-off is given here.

Legend:
Jurkat [1] = assay: Inhibition of TNFalpha-induced NF-kappaB activation in human Jurkat cells at 10 to 55 uM after 24 hrs by electrophoretic mobility shift assay; assay type: cell-based
Method in brief: (§1)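 Jurkat T cells (3 × 10⁵ cells/mL) in RPMI 1640 with 10% FCS were preincubated 24 h with compound at 10, 20, 30 or 55 µM. They were then stimulated 1 h with rh-TNF-α 2.5 ng/mL. Nuclear extracts were probed with a [γ-³³P]-labelled NF-κB consensus oligonucleotide. Specificity was checked with a 100-fold molar excess of unlabelled oligo. Bands were quantified densitometrically by phosphorimager.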

[2] = molecular target: Mitogen-activated protein kinase 14 (Homo sapiens, UniProt Q16539); assay: Inhibition of p38alpha after 1 hr by ELISA
NIH3T3 [3] = assay: Antimigratory activity against Swiss albino mouse 3T3 cells assessed as increase of cell numbers at 10 uM after 12 hrs by scratch-wound assay; assay type: functional, cell-based
Method in brief: (§2)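 Swiss 3T3 albino mouse fibroblasts, cultured in DMEM with 10% FCS and penicillin/streptomycin at 37 °C, 5% CO2. A scratch wound was made in the confluent monolayer. Compounds were tested at 1, 10 and 20 µM. PDGF 2 ng/mL served as positive control and a DMSO-only well as reference. The % increase in cells migrating and proliferating into the wounded area was read after 12 h. At least triplicate runs, mean ± SEM.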

NIH3T3 [4] = assay: Antimigratory activity against Swiss albino mouse 3T3 cells assessed as increase of cell numbers at 1 uM after 12 hrs by scratch-wound assay; assay type: functional, cell-based; method in brief: as §2
NIH3T3 [5] = assay: Antimigratory activity against Swiss albino mouse 3T3 cells assessed as increase of cell numbers at 1 to 20 uM after 12 hrs by scratch-wound assay; assay type: functional, cell-based; method in brief: as §2
Jurkat [6] = assay: Inhibition of TNF-alpha-induced NFkappaB activation in human Jurkat cells at 10 to 20 uM after 24 hrs by electrophoretic mobility shift assay; assay type: cell-based; method in brief: as §1
Jurkat [7] = assay: Inhibition of TNF-alpha-induced NFkappaB activation in human Jurkat cells at 30 to 55 uM after 24 hrs by electrophoretic mobility shift assay; assay type: cell-based; method in brief: as §1
Jurkat [8] = assay: Cytotoxicity against human Jurkat cells at 55 uM after 22 hrs by MTT assay; assay type: cell-based
NIH3T3 [9] = assay: Antimigratory activity against Swiss albino mouse 3T3 cells assessed as increase of cell numbers at 2 ng/ml after 12 hrs by scratch-wound assay; assay type: functional
Method in brief: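 Swiss 3T3 albino mouse fibroblasts were grown in DMEM with 10% fetal calf serum and penicillin/streptomycin at 37 °C and 5% CO2, and a scratch wound was made in the monolayer. PDGF (2 ng/mL) was incubated for 12 h. Read-out was the % of cells that migrated into and proliferated in the wounded area, relative to a cells-plus-DMSO control. At least triplicate; mean ± SEM.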

Sequence of Mitogen-activated protein kinase 14 (Q16539 whole entry): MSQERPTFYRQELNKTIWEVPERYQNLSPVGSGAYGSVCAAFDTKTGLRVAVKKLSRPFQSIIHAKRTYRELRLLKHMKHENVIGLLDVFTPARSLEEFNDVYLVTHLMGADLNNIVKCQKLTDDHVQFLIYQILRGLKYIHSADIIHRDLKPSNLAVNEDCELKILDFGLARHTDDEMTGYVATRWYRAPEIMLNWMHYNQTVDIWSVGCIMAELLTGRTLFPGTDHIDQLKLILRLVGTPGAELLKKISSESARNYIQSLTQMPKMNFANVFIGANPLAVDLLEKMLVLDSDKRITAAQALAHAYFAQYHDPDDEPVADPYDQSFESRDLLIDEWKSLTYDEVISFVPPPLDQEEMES

Row | Compound | Activity (Jurkat [1]) | IC50 [2] [µM] | Activity (NIH3T3 [5]) | other results
1 | COc1c(O)cc([C@H]2Oc3cc(O)cc(O)c3C[C@H]2O)cc1O | Active | 39.2 |  | 
2 | COc1ccc([C@H]2Oc3cc(O)cc(O)c3C[C@H]2OC(=O)c2cc(O)c(O)c(O)c2)cc1O |  |  |  | Activity (NIH3T3 [3]): inactive; Activity (NIH3T3 [4]): Active
3 | COc1c(O)cc([C@H]2Oc3cc(O)cc(O)c3C[C@H]2OC(=O)c2cc(O)c(O)c(O)c2)cc1O | Active |  | Active | 
4 | COc1cc([C@H]2CC(=O)Oc3cc(O)c4c(c32)O[C@H](c2cc(O)c(OC)c(O)c2)[C@@H](O)C4)ccc1O |  | 50.8 | Active | Activity (Jurkat [6]): Active; Activity (Jurkat [7]): inactive; Activity (Jurkat [8]): 11%
5 | O=C(O[C@@H]1Cc2c(O)cc(O)cc2O[C@@H]1c1ccc(O)c(O)c1)c1cc(O)c(O)c(O)c1 [EPICATECHIN GALLATE] |  | 1.47 |  | Activity (NIH3T3 [3]): inactive; Activity (NIH3T3 [4]): Active
6 | COc1cc(/C=C/C(=O)O[C@@H]2Cc3c(O)cc(O)cc3O[C@@H]2c2cc(O)c(O)c(O)c2)ccc1O | Active |  |  | 
7 | COc1c(O)cc([C@H]2Oc3cc(O)cc(O)c3C[C@@H]2O)cc1O | Active |  | Active | 
8 | O=C(O[C@@H]1Cc2c(O)cc(O)cc2O[C@@H]1c1cc(O)c(O)c(O)c1)c1cc(O)c(O)c(O)c1 [EPIGALOCATECHIN GALLATE] | Active | 2.21 | Active | Activity (NIH3T3 [9]): 59.5%
